Converted amounts (≈) assume the structure as drawn. The source made the active and inactive calls. No cut-off for these calls is given here.
Legend:
MOLM-13 = assay: cells; assay type: functional, cell-based; conditions: Homo sapiens, MOLM-13, 96 h
[1] = Aqueous solubility of the compound at pH 4 for 24 hrs by HPLC-MS/MS; assay type: physicochemical
[2] = Aqueous solubility of the compound at pH 6.5 for 24 hrs by HPLC-MS/MS; assay type: physicochemical
[3] = Efflux ratio of apparent permeability across basolateral to apical side over apical to basolateral side in human Caco2 cells at 2 uM incubated for 2 hrs; conditions: Caco-2
A2780 = assay: cells; assay type: functional, cell-based; conditions: Homo sapiens, A2780, 96 h
[4] = Apparent permeability of the compound across apical side to basolateral side in human CaCo-2 cells at 2 uM incubated for 2 hrs; assay type: ADME, cell-based
How it was run: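 Caco-2 monolayers with TEER of at least 400 Ω·cm². Compound (predissolved in DMSO) added apically or basolaterally at a final 2 μM and incubated 2 h at 37 °C, in triplicate. Both compartments were sampled before and after, MeOH-precipitated and analysed by LC–MS/MS. Papp = (Vr/P0)(1/S)(P2/t).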

[5] = Volume of distribution at steady state in Wistar-Han rat blood at 0.3 to 0.5 mg/kg, iv measured upto 24 hrs by HPLC with LC-MS/MS; assay type: ADME, organism-based; conditions: dose 0.3-0.5 mg/kg, read-out: Vdss
[6] = Clearance in Wistar-Han rat blood at 0.3 to 0.5 mg/kg, iv measured upto 24 hrs by HPLC with LC-MS/MS; assay type: ADME, organism-based; conditions: dose 0.3-0.5 mg/kg
[7] = Half life in Wistar-Han rat blood at 0.3 to 0.5 mg/kg, iv measured upto 24 hrs by HPLC with LC-MS/MS; assay type: ADME, organism-based; conditions: dose 0.3-0.5 mg/kg
[8] = Clearance in Wistar-Han rat hepatocytes at 1 uM measured for 2 to 90 mins by LC-MS/MS; assay type: ADME, cell-based, Hepatocyte; conditions: Wistar-Han, time 2-90 min
Cytochrome P450 2B6 = target: T1, Cytochrome P450 2B6 (Homo sapiens, UniProt P20813); assay: Inhibition of CYP2B6 in human liver microsomes using bupropion as substrate by LC-MS/MS analysis; assay type: ADME
T1 sequence (P20813 whole entry): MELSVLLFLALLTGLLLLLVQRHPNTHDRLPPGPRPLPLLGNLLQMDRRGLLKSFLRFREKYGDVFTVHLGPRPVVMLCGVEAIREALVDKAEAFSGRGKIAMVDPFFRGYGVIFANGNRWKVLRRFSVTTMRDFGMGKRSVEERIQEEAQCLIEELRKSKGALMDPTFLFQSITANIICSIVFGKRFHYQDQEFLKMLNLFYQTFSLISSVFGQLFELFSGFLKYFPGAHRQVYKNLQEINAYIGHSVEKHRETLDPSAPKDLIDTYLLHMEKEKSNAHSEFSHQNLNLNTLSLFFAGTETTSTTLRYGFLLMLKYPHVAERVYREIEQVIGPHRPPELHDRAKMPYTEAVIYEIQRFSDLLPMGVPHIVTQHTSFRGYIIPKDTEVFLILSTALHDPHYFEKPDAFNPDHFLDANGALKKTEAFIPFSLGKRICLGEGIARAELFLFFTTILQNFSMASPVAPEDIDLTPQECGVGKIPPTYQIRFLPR

MV4-11 [9] = assay: Antitumor activity against human MV4-11 cells xenografted in rat assessed as inhibition of tumor growth at 12 mg/kg, po administered for 15 days; assay type: functional, organism-based; conditions: time 15.0 day
How it was run: (§1)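 Rat MV4-11 xenograft, oral dosing at 12 mg/kg daily for 15 days. Tumor growth was monitored during treatment and for a further 30 days without treatment.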

Cytochrome P450 2C19 = Cytochrome P450 2C19 (Homo sapiens, UniProt P33261); assay: Inhibition of CYP2C19 in human liver microsomes using (S)-mephenytoin as substrate by LC-MS/MS analysis; assay type: ADME; conditions: read-out: INH
Chain of Cytochrome P450 2C19 (P33261 whole entry): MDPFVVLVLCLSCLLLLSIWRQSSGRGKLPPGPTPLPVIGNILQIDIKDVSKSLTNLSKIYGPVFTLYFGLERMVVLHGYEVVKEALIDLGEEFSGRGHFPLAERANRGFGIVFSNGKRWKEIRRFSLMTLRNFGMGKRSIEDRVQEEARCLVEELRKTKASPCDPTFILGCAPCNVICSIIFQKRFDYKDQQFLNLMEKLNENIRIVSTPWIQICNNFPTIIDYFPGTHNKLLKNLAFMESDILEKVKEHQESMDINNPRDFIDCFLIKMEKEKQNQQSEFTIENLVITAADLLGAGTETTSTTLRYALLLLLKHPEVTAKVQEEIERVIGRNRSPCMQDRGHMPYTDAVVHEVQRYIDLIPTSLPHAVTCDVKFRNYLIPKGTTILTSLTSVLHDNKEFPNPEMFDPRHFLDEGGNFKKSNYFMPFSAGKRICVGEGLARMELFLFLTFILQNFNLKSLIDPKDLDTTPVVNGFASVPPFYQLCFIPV

MV4-11 [10] = assay: Antitumor activity against human MV4-11 cells xenografted in rat assessed as inhibition of tumor growth at 12 mg/kg, po administered for 15 days measured after without treatment for additional 30 days; assay type: functional, organism-based; conditions: time 15.0 day
How it was run: as §1

Cytochrome P450 1A2 [11] = target: T2, Cytochrome P450 1A2 (Homo sapiens, UniProt P05177); assay: Inhibition of CYP1A2 in human liver microsomes using phenacetin as substrate by LC-MS/MS analysis; assay type: ADME; conditions: read-out: INH
T2 sequence (P05177 whole entry): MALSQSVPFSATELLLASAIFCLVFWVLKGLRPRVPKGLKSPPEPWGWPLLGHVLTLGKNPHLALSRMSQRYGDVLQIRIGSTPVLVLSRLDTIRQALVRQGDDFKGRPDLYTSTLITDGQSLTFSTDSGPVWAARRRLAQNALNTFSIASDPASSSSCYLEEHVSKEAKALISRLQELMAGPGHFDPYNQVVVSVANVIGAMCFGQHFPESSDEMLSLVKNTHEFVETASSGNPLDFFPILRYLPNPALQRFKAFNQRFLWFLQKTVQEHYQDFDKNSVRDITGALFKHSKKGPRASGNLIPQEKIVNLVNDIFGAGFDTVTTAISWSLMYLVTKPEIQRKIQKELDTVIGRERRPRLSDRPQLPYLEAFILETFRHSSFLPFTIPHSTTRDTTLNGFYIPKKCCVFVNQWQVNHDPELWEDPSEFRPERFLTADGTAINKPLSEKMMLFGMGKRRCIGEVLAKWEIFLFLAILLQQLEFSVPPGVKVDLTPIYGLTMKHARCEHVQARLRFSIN

Cytochrome P450 2C9 = Cytochrome P450 2C9 (Homo sapiens, UniProt P11712); assay: Inhibition of CYP2C9 in human liver microsomes using diclofenac as substrate by LC-MS/MS analysis; assay type: ADME; conditions: read-out: INH
Chain of Cytochrome P450 2C9 (P11712 whole entry): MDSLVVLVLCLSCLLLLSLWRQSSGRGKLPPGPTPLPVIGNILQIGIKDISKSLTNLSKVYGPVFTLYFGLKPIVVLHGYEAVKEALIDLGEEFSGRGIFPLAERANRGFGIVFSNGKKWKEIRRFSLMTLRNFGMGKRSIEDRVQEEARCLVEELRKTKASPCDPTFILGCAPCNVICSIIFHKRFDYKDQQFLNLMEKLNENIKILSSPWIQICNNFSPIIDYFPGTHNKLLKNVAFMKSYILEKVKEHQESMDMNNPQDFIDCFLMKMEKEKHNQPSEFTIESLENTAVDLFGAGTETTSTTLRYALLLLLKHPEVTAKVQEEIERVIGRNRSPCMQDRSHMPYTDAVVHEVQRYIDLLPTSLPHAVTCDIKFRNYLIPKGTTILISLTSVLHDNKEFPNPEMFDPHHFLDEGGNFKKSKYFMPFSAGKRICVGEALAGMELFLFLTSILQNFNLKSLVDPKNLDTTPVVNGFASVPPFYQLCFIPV

[12] = Clearance in Wistar-Han rat Liver microsomes at 1 uM measured for 2 to 90 mins by LC-MS/MS; assay type: ADME, Microsome; conditions: time 2-90 min
Cytochrome P450 2E1 = Cytochrome P450 2E1 (Homo sapiens, UniProt P05181); assay: Inhibition of CYP2E1 in human liver microsomes using chlorzoxazone as substrate by LC-MS/MS analysis; assay type: ADME
Chain of Cytochrome P450 2E1 (P05181 whole entry): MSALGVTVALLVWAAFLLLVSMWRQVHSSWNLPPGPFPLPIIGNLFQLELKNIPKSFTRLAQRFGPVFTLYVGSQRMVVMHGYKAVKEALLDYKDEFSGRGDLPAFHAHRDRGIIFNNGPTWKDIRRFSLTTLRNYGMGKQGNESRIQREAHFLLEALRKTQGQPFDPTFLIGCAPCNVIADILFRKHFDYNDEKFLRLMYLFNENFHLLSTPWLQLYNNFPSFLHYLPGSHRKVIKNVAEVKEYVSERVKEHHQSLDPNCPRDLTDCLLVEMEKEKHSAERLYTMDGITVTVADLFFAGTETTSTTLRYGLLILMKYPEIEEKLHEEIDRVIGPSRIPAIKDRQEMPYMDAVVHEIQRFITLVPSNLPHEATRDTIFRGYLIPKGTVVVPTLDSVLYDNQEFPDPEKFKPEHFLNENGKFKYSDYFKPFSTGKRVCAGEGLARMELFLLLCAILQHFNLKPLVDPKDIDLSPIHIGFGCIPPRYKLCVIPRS

Cytochrome P450 2C8 = target: T3, Cytochrome P450 2C8 (Homo sapiens, UniProt P10632); assay: Inhibition of CYP2C8 in human liver microsomes using amodiaquine as substrate by LC-MS/MS analysis; assay type: ADME; conditions: read-out: INH
T3 sequence (P10632 whole entry): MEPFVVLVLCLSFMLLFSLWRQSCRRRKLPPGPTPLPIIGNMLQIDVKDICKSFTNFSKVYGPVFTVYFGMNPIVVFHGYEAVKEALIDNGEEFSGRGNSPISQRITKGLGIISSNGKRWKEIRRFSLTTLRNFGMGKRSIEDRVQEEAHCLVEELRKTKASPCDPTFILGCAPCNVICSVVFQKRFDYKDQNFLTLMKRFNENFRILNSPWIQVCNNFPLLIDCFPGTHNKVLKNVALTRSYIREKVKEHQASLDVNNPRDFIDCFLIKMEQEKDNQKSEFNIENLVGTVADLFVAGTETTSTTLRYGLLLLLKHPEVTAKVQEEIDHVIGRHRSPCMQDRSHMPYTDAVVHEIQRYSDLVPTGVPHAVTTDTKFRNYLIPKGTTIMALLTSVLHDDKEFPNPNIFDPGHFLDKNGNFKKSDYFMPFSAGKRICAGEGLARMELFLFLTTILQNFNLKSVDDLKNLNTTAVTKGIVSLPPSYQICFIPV

Cytochrome P450 1A2 [13] = target: T2, Cytochrome P450 1A2; assay: Induction of CYP1A2 in human hepatocytes by LC-MS/MS analysis; assay type: ADME, cell-based, Hepatocyte
Cytochrome P450 2A6 = target: T4, Cytochrome P450 2A6 (Homo sapiens, UniProt P11509); assay: Inhibition of CYP2A6 in human liver microsomes using coumarin as substrate by LC-MS/MS analysis; assay type: ADME
T4 sequence (P11509 whole entry): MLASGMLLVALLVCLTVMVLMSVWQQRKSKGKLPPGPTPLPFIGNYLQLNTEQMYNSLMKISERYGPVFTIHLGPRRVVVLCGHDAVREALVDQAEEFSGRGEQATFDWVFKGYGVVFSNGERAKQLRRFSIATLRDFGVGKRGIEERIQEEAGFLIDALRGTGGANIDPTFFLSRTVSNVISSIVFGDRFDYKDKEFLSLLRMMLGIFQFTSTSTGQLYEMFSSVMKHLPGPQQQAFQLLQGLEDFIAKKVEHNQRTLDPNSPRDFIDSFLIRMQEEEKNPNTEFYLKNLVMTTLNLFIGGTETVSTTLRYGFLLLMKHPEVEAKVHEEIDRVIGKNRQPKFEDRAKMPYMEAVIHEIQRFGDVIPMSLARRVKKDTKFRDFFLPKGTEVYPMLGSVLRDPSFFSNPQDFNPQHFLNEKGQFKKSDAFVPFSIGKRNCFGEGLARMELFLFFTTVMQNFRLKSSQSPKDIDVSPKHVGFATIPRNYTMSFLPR

[14] = Ratio of drug level in Wistar-Han rat blood to plasma; conditions: blood and plasma
Cytochrome P450 2D6 = Cytochrome P450 2D6 (Homo sapiens, UniProt P10635); assay: Inhibition of CYP2D6 in human liver microsomes using dextromethorphan as substrate by LC-MS/MS analysis; assay type: ADME; conditions: read-out: INH
Chain of Cytochrome P450 2D6 (P10635 whole entry): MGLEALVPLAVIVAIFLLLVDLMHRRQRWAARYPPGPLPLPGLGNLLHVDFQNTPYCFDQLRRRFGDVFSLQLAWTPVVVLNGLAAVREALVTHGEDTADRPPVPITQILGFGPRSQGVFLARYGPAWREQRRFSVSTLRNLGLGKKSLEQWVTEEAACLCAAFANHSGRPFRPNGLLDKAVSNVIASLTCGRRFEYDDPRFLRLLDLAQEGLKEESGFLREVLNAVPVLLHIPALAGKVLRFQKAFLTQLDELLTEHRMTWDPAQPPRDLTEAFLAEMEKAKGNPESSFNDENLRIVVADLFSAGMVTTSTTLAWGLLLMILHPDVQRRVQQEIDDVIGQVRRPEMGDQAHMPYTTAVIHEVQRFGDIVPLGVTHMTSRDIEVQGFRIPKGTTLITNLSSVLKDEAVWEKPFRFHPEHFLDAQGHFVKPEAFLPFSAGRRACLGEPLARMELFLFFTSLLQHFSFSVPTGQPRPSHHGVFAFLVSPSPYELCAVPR

Cytochrome P450 3A4 = Cytochrome P450 3A4 (Homo sapiens, UniProt P08684); assay: Inhibition of CYP3A4 in human liver microsomes using midazolam/testosterone as substrate by LC-MS/MS analysis; assay type: ADME; conditions: read-out: INH
Chain of Cytochrome P450 3A4 (P08684 whole entry): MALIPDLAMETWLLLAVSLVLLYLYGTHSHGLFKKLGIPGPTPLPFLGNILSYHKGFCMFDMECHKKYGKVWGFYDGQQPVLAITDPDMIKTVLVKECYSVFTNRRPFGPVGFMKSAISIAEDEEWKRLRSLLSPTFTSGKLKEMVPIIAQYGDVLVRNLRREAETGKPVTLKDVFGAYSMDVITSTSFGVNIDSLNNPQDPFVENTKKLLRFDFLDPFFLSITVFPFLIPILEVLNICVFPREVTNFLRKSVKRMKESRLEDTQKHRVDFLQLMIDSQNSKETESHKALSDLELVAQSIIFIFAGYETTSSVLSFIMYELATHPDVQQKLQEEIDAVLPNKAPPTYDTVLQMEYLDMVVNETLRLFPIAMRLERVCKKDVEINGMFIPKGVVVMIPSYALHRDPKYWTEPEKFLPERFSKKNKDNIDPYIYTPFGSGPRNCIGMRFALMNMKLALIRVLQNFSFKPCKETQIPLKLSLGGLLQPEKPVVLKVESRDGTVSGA

[15] = Metabolic stability in Wistar-Han rat hepatocytes at 1 uM measured for 2 to 90 mins by LC-MS/MS; assay type: ADME, cell-based, Hepatocyte; conditions: time 2-90 min

Structure (SMILES): COc1cc(F)ccc1-c1cc(Nc2cc(CS(C)(=N)=O)ccn2)ncn1 (stereo unspecified)
- IC50 (MOLM-13): 0.08 µM
- solubility at 24 h [1]: 43 µg/mL (≈ 111 µM)
- solubility at 24 h [2]: 2 µg/mL (≈ 5.16 µM)
- efflux ratio at 2 h, 2 µM [3]: 9.3
- IC50 (A2780): 0.126 µM
- Papp A→B at 2 h, 2 µM [4]: 2.6 ×10⁻⁶ cm/s

Structure (SMILES): COc1cc(F)ccc1-c1nc(Nc2cc(F)cc(CS(C)(=N)=N)c2)ncc1F
- solubility at 24 h [2]: 155 µg/mL (≈ 368 µM)
- Vd [5]: 2.2 L/kg
- clearance [6]: 55 mL/min/kg
- IC50 (A2780): 0.184 µM
- half-life [7]: 36 min
- Papp A→B at 2 h, 2 µM [4]: 5 ×10⁻⁶ cm/s
- CLhep predicted at 1 µM [8]: 35 mL/min/kg

Structure (SMILES): COc1cc(F)ccc1-c1ncnc(Nc2cccc(CS(C)(=N)=O)c2)n1 (stereo unspecified)
- IC50 (MOLM-13): 0.31 µM
- solubility at 24 h [1]: 309 µg/mL (≈ 798 µM)
- INH (Cytochrome P450 2B6): > 20 µM
- Activity (MV4-11 [9]): Active
- IC50 (Cytochrome P450 2C19): > 20 µM
- solubility at 24 h [2]: 479 µg/mL (≈ 1240 µM)
- Vd [5]: 1 L/kg
- Activity (MV4-11 [10]): inactive
- IC50 (Cytochrome P450 1A2 [11]): > 20 µM
- efflux ratio at 2 h, 2 µM [3]: 6.1
- IC50 (Cytochrome P450 2C9): > 20 µM
- clearance [6]: 18.3 mL/min/kg
- CLH [12]: 2.5 mL/min/kg
- IC50 (A2780): 0.38 µM
- INH (Cytochrome P450 2E1): > 20 µM
- IC50 (Cytochrome P450 2C8): > 20 µM
- Papp A→B at 2 h, 2 µM [4]: 3.5 ×10⁻⁶ cm/s
- Activity (Cytochrome P450 1A2 [13]): Not Active
- CLhep predicted at 1 µM [8]: 2.83 mL/min/kg
- INH (Cytochrome P450 2A6): > 20 µM
- blood plasma ratio [14]: 1.1
- IC50 (Cytochrome P450 2D6): > 20 µM
- IC50 (Cytochrome P450 3A4): > 20 µM

Structure (SMILES): COc1cc(F)ccc1-c1cc(Nc2cc(C[S@](C)(=N)=O)ccn2)ncc1F
- IC50 (MOLM-13): 0.042 µM
- IC50 (A2780): 0.052 µM

Structure (SMILES): COc1cc(F)ccc1-c1nc(Nc2cc(F)cc(CN)c2)ncc1F
- solubility at 24 h [2]: 17 µg/mL (≈ 47.2 µM)
- Stability [15]: Unstable
- IC50 (A2780): 0.692 µM
- CLhep predicted at 1 µM [8]: 50 mL/min/kg

Structure (SMILES): COc1cc(F)ccc1-c1nc(Nc2cc(F)c(F)c(CS(C)(=O)=NC#N)c2)ncc1F (stereo unspecified)
- solubility at 24 h [2]: 0.2 µg/mL (≈ 0.43 µM)
- Stability [15]: Unstable
- IC50 (A2780): 0.037 µM
- CLhep predicted at 1 µM [8]: 55 mL/min/kg
